Experiment [1] concerns the target T1, Aromatase (Homo sapiens, UniProt P11511).
T1 sequence (P11511 whole entry): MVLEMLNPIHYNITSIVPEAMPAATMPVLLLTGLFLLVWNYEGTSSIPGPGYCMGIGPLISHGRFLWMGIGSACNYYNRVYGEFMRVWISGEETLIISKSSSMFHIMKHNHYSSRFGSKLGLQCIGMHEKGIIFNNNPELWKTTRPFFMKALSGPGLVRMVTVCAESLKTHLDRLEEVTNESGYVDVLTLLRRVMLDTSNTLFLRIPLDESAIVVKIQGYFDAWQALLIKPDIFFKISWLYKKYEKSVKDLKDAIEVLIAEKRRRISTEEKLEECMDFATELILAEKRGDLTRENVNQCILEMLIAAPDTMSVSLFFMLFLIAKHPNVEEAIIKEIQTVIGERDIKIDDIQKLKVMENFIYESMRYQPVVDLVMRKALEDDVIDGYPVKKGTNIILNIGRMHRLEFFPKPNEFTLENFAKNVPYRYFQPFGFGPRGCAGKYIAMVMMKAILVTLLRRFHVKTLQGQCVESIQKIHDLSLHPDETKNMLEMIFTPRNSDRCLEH
The experiment is described as follows: Inhibition of human recombinant aromatase expressed in baculovirus-infected cell system using 7-methoxy-trifluoromethylcoumarin as substrate after 30 mins by fluorescence assay.

Experiment [2] deals with MCF7. Description: Cytotoxicity against estrogen-dependent human MCF7 cells after 72 hrs by MTT assay. The class given is functional, cell-based. The settings on record: for IC50: MCF7, 72 h. For orientation: Formazan colour is commonly taken as a measure of viable cells.
Experiment [3] can be described thus: Ratio of IC50 for human MCF7 cells to IC50 for human recombinant aromatase.
For experiment [4], the system named is MCF7. The experiment is described as follows: Cytotoxicity against […] human MCF7 cells after 72 hrs by MTT assay. Type of experiment: functional, cell-based. In outline:
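MCF-7 cells were raised without estrogen and without phenol red. They were seeded at 15,000/well, incubated overnight at 37 °C, then treated 72 h with freshly dissolved compounds. Viability was read by MTT (4 h), with DMSO solubilization and absorbance at 570 nm, and IC50 was calculated.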

In experiment [5] the target is T1, Aromatase.

The source made the active and inactive calls. No cut-off for these calls is given here.

The term IC50 denotes the concentration that gives 50% inhibition. As for `O=C1c2c(ccc3ccccc23)OCC1c1ccc(Oc2ccccc2)cc1` (configuration not stated), the 50% inhibitory concentration (IC50) at Aromatase [1] (read-out: IC50) amounted to 190 µM. Regarding `O=C1c2cc(F)ccc2OCC1c1cccnc1` (configuration not stated), the concentration for half-maximal inhibition (IC50) at Aromatase [1] (read-out: IC50) was 0.8 µM. In the experiment on MCF7 [2], the “growth inhibition (GI)” value was “inactive”.

Regarding `COc1ccc2c(c1)C(=O)C(c1ccc(Oc3ccccc3)cc1)CO2` (configuration not stated), the IC50 entry on Aromatase [1] is recorded as “Not Active”. For the compound `O=C1c2ccccc2OCC1c1ccccc1F` (configuration not stated), the “Ratio IC50” value in experiment [3] worked out at 2. Also, the IC50 on Aromatase [1] (read-out: IC50) is 24 µM. For the compound `O=C1c2cc(F)ccc2OCC1c1ccccc1` (configuration not stated), the “Ratio IC50” value in experiment [3] came to 2.

Take `O=C1c2ccccc2OCC1c1ccc(F)cc1` (configuration not stated): the “Ratio IC50” value in experiment [3] amounted to 2. Also, at Aromatase [1] (read-out: IC50), the concentration for half-maximal inhibition (IC50) worked out at 33 µM. In the case of `O=C1c2cc(Br)ccc2OCC1c1ccccc1` (configuration not stated), the IC50 in the experiment on MCF7 [2] stood at 100 µM. As for `O=C1c2cccc(F)c2OCC1c1ccccc1` (configuration not stated), the “Ratio IC50” value in experiment [3] was 2. The IC50 at Aromatase [1] (read-out: IC50) is 15 µM. In the case of `O=C1c2ccccc2OCC1c1ccc(C(F)(F)F)cc1` (configuration not stated), the “Ratio IC50” value in experiment [3] turned out to be 2. In addition, the IC50 result at Aromatase [1] is “Not Active”. Regarding `O=C1c2cccc(F)c2OCC1c1cccnc1` (configuration not stated), the 50% inhibitory concentration (IC50) was 67.1 µM on Aromatase [1] (read-out: IC50) and 43 µM in the experiment on MCF7 [2].

For `O=C1c2ccccc2OCC1c1cccnc1` (configuration not stated), the concentration for half-maximal inhibition (IC50) in the experiment with MCF7 [2] amounted to 31 µM. For the compound `O=C1c2ccccc2OCC1c1cc(F)cc(F)c1` (configuration not stated), on Aromatase [1] (read-out: IC50), the IC50 came out at 20 µM. Take `O=C1c2ccccc2OCC1c1cccc(F)c1` (configuration not stated): the “Ratio IC50” value in experiment [3] was found to be 2. In addition, the IC50 on Aromatase [1] (read-out: IC50) was 35 µM. For the compound `COc1ccc2c(c1)C(=O)C(c1cccnc1)CO2` (configuration not stated), the 50% inhibitory concentration (IC50) at Aromatase [1] (read-out: IC50) worked out at 2.5 µM. Moreover, the “growth inhibition (GI)” value in the experiment with MCF7 [4] and with MCF7 [2] was “inactive” throughout. Take `O=C1c2cc(F)cc(F)c2OCC1c1ccccc1` (configuration not stated): the “Ratio IC50” value in experiment [3] was 2. Moreover, the 50% inhibitory concentration (IC50) result at Aromatase [1] was “Not Active”.

For the compound `O=C1c2ccccc2OCC1c1ccc(-c2ccccc2)cc1` (configuration not stated), the “growth inhibition (GI)” value in the experiment on MCF7 [2] is “inactive”. For the compound `O=c1c(-c2ccccc2)coc2ccccc12` [ISOFLAVONE], the IC50 result against Aromatase [5] is recorded as “Not Active”.

Source of the values: ChEMBL document CHEMBL3102809, “Investigation of fluorinated and bifunctionalized 3-phenylchroman-4-one (isoflavanone) aromatase inhibitors” (Bioorg Med Chem, 2014).
